Results from ChEMBL document CHEMBL1152560, “Substituted 2-arylbenzothiazoles as kinase inhibitors: hit-to-lead optimization” (Bioorg Med Chem, 2009).

Tests used:
[1] = target: Casein kinase I isoform gamma-3 (Homo sapiens) (UniProt Q9Y6M4); assay: Residual activity of CK1gamma3 at 10 uM by microplate scintillation counting
[2] = target: Cyclin-dependent kinase 2/cyclin A (Homo sapiens) (UniProt P24941+P20248+P78396); assay: Residual activity of CDK2/Cyclin A at 10 uM by microplate scintillation counting; type: protein-complex assay
[3] = target: Tyrosine-protein kinase CSK (Homo sapiens) (UniProt P41240); assay: Residual activity of CSK at 0.1 uM by microplate scintillation counting
Chain of Tyrosine-protein kinase CSK (Homo sapiens) (P41240 2-450 limits assumed): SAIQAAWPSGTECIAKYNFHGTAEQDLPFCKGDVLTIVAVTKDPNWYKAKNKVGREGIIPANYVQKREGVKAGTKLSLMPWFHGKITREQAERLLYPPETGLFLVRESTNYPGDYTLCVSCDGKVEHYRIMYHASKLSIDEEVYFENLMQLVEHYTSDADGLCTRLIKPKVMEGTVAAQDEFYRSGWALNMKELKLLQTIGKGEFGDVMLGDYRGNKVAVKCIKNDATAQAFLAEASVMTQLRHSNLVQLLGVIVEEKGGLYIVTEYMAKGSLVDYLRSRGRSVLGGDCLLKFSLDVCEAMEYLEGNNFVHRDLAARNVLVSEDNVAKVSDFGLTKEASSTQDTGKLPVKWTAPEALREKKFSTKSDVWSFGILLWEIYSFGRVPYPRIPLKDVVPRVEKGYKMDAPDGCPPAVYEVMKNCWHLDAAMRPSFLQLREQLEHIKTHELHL

[4] = target: MAP kinase-activated protein kinase 3 (Homo sapiens) (UniProt Q16644); assay: Residual activity of MAPKAPK3 at 0.1 uM by microplate scintillation counting
Chain of MAP kinase-activated protein kinase 3 (Homo sapiens) (Q16644 whole entry, looked up): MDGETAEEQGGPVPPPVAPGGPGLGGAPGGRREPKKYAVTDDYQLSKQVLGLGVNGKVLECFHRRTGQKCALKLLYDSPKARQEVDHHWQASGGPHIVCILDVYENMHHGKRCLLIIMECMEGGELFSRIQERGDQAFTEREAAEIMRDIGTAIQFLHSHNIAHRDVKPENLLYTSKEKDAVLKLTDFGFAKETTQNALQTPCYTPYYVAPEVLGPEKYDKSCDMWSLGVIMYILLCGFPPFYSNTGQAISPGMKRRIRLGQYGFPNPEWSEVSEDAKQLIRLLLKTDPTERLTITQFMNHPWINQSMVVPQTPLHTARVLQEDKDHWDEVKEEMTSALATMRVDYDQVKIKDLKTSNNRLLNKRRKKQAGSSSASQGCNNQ

[5] = target: Dual specificity protein kinase CLK1 (Homo sapiens) (UniProt P49759); assay: Residual activity of CLK1 at 10 uM by microplate scintillation counting
Chain of Dual specificity protein kinase CLK1 (Homo sapiens) (P49759 whole entry, looked up): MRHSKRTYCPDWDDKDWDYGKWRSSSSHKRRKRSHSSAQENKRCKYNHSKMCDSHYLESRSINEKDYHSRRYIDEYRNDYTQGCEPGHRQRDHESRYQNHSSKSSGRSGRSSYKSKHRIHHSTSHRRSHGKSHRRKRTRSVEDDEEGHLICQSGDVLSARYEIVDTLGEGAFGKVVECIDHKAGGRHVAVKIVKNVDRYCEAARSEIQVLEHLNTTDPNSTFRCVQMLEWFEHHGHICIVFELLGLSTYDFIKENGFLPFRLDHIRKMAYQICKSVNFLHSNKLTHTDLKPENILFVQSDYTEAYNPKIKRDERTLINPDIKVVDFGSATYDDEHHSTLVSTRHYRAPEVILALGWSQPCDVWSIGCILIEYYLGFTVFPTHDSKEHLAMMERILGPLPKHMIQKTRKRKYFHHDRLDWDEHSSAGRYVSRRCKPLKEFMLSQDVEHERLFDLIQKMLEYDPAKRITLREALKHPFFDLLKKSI

[6] = target: BDNF/NT-3 growth factors receptor (Homo sapiens) (UniProt Q16620); assay: Residual activity of TRK-B at 1 uM by microplate scintillation counting
[7] = target: Insulin receptor (Homo sapiens) (UniProt P06213); assay: Residual activity of INSR at 0.1 uM by microplate scintillation counting
Chain of Insulin receptor (Homo sapiens) (P06213 28-758 limits assumed): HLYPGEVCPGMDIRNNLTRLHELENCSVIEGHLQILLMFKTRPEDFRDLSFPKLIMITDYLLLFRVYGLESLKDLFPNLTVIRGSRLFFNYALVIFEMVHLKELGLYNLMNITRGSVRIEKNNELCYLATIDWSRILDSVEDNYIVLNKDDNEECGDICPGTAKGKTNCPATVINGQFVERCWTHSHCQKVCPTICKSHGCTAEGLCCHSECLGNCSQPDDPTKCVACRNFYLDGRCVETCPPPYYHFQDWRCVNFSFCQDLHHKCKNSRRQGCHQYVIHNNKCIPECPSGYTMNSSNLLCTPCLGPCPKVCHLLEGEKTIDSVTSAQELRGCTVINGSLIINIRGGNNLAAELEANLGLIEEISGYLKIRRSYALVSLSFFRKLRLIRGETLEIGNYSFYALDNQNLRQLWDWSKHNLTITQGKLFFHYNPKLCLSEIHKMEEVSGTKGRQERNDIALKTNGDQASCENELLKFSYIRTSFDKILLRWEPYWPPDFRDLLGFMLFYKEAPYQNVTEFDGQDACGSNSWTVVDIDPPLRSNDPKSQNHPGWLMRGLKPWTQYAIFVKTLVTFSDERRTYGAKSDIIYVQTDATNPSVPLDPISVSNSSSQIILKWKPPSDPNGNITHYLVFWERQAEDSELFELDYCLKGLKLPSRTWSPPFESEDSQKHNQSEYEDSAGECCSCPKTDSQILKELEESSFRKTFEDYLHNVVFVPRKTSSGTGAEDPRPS
Chain of Insulin receptor (Homo sapiens) (P06213 763-1382 limits assumed): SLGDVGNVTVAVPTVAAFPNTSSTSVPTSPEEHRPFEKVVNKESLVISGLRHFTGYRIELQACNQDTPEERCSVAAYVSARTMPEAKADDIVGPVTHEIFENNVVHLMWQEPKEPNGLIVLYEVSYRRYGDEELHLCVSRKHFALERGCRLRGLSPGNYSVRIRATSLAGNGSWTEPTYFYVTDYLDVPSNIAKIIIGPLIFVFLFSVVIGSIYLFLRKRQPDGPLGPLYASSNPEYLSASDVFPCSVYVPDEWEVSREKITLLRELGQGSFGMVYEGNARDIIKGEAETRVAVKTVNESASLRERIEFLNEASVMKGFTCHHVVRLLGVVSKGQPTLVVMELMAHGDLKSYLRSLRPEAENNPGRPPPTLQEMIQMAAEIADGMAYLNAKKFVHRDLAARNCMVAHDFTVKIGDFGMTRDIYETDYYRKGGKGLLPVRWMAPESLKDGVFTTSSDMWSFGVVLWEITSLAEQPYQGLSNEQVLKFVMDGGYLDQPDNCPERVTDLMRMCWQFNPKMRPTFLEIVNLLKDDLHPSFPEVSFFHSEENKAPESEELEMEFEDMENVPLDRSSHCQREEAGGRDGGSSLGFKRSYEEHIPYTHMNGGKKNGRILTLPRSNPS

[8] = target: Platelet-derived growth factor receptor beta (Homo sapiens, UniProt P09619); assay: Inhibition of PDGFRbeta by microplate scintillation counting
Chain of Platelet-derived growth factor receptor beta (P09619 whole entry): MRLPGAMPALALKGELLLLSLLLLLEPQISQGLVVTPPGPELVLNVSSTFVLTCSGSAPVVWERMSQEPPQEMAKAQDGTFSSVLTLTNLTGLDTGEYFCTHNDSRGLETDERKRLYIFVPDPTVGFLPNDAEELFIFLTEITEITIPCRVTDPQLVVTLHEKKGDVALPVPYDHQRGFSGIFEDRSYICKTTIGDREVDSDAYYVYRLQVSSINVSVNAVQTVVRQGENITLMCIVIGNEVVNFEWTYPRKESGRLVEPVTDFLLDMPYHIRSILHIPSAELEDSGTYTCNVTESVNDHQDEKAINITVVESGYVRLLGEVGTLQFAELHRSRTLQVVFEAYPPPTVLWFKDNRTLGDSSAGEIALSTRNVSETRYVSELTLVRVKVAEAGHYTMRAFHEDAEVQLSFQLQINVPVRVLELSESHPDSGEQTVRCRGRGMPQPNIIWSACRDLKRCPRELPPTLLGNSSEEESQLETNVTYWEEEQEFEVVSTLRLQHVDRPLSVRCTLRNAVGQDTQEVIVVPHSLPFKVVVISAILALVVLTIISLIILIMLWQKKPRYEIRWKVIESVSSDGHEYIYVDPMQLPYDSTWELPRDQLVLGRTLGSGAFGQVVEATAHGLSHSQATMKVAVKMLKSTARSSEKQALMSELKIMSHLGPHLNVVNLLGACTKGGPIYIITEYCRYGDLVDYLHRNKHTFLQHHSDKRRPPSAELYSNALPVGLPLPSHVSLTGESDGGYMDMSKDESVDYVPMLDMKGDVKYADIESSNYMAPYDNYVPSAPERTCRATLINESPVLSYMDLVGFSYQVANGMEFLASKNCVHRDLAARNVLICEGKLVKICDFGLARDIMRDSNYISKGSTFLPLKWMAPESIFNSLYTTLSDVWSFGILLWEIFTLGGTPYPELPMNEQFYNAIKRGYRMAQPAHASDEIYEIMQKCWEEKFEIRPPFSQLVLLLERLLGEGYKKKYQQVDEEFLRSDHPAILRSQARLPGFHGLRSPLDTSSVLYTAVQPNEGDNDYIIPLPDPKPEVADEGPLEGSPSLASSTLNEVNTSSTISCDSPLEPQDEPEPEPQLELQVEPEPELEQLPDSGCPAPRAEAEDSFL
How it was run: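 Substrates: tetra(LRRWSLG) for Aurora A/B; poly(Ala,Glu,Lys,Tyr)6:2:5:1 for PDGFRβ; poly(Glu,Tyr)4:1 for TIE2 and VEGFR2. Stopped with 2% H3PO4.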

[9] = target: T1, Tyrosine-protein kinase receptor TYRO3 (Homo sapiens) (UniProt Q06418); assay: Residual activity of TYRO3 at 10 uM by microplate scintillation counting
T1 sequence (whole entry): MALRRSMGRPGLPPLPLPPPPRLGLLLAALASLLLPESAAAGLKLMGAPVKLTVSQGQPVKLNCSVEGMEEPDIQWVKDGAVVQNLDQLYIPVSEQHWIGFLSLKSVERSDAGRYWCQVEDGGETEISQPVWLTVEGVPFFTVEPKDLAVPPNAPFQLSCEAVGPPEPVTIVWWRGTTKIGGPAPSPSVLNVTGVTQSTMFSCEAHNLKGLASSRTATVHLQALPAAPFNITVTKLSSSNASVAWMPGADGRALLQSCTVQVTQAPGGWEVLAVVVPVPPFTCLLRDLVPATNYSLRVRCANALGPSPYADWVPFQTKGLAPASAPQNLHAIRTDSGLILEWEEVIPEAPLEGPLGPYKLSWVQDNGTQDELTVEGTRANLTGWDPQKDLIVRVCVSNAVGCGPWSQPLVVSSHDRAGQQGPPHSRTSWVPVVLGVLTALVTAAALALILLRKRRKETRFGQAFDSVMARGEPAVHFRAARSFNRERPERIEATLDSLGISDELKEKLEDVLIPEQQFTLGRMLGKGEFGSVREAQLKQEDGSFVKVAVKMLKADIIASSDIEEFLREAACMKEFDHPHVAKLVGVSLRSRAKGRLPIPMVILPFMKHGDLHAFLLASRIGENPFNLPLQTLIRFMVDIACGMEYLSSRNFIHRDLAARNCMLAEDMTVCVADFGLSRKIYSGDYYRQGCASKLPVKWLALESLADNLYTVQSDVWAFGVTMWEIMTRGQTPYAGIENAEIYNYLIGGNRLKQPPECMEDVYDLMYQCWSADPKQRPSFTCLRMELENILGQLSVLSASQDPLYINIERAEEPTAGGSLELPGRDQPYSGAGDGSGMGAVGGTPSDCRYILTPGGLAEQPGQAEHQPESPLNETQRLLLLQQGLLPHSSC

[10] = target: T2, cGMP-dependent protein kinase 2 (Homo sapiens) (UniProt Q13237); assay: Residual activity of PRKG2 at 0.1 uM by microplate scintillation counting
T2 sequence (whole entry): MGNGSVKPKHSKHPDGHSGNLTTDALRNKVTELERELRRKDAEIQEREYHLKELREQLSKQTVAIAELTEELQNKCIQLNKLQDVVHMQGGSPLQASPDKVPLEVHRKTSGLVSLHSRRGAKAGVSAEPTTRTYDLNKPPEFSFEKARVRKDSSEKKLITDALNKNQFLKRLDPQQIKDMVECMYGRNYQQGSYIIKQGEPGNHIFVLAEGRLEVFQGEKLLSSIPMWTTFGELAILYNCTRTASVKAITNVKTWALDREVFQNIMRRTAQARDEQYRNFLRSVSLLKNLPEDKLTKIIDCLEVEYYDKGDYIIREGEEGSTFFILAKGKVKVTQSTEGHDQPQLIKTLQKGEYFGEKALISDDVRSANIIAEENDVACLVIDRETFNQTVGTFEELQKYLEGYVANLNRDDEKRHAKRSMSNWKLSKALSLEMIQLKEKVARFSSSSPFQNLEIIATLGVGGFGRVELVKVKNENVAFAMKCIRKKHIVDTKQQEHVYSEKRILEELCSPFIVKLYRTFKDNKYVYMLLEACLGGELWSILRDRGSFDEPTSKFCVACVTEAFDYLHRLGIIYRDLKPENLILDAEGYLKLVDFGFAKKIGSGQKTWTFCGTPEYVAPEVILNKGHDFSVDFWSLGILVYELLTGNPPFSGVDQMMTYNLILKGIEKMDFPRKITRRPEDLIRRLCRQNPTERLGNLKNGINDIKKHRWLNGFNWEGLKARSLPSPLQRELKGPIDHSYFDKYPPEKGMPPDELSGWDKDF

[11] = target: T3, Tyrosine-protein kinase ITK/TSK (Homo sapiens) (UniProt Q08881); assay: Residual activity of ITK at 0.1 uM by microplate scintillation counting
T3 sequence (whole entry): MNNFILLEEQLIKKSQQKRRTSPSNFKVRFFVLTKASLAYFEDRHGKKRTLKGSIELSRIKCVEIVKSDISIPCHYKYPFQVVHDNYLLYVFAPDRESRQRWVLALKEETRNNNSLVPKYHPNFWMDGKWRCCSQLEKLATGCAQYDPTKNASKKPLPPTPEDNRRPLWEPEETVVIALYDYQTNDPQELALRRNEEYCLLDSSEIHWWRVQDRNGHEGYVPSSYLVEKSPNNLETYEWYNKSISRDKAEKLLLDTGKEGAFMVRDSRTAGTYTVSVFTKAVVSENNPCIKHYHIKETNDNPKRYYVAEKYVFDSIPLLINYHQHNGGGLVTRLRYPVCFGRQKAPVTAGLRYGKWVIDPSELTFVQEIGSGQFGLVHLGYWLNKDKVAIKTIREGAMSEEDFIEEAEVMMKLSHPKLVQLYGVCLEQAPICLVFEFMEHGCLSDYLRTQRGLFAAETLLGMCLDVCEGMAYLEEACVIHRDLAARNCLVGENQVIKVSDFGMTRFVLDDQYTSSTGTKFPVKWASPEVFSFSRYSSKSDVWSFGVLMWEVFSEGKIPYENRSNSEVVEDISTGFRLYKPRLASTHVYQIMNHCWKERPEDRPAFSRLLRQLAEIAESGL

[12] = target: Death-associated protein kinase 3 (Homo sapiens) (UniProt O43293); assay: Residual activity of DAPK3 at 1 uM by microplate scintillation counting
Chain of Death-associated protein kinase 3 (Homo sapiens) (O43293 whole entry, looked up): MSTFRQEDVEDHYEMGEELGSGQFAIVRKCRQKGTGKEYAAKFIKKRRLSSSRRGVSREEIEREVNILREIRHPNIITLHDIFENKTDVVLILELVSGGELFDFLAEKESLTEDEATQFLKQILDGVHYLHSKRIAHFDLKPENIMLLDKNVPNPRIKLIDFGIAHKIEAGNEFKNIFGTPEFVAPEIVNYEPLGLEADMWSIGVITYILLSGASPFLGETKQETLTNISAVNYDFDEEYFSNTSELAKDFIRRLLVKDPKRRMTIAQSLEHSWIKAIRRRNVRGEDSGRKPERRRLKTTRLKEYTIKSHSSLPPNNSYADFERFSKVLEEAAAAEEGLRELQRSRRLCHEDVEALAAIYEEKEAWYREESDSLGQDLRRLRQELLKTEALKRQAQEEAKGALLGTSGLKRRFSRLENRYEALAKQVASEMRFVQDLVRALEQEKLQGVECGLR

Chain of Casein kinase I isoform gamma-3 (Homo sapiens) (Q9Y6M4 whole entry, looked up, canonical isoform): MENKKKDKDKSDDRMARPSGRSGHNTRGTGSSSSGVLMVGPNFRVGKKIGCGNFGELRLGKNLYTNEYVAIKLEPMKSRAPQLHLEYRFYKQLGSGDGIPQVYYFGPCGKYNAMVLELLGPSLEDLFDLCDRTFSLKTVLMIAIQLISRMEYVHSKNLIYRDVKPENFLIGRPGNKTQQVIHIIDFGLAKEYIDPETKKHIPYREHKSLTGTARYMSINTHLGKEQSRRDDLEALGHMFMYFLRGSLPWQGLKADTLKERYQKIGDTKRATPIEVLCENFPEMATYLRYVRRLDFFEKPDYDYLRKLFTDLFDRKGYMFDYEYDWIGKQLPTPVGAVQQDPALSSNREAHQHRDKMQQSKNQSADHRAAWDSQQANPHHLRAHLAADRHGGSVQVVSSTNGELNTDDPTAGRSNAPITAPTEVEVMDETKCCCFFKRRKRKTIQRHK

SMILES | residual activity [1] | residual activity [2] | residual activity [3] | residual activity [4] | residual activity [5] | residual activity [6] | residual activity [7] | IC50 [8] | residual activity [9] | residual activity [10] | residual activity [11] | residual activity [12]
COc1cc2c(Oc3ccc(-c4nc5ccccc5s4)cc3)ncnc2cc1OCCCN1CCN(C)CC1 | 107% | 84% | 120% | 91% | 83% | 93% | 100% | 3.5 µM | 84% | 87% | 99% | 84%
COc1cc2c(Oc3ccc(-c4nc5ccccc5s4)cc3F)ncnc2cc1OCCCN1CCN(C)CC1 | 105% | 73% | 104% | 94% | 61% | 95% | 96% | 6.1 µM | 17% | 86% | 107% | 81%
COc1cc2c(Oc3ccc(-c4nc5ccccc5s4)cc3)ncnc2cc1OCCCN1CCCC1 | 101% | 79% | 111% | 93% | 97% | 104% | 96% | 7.7 µM | 120% | 84% | 98% | 86%
